Data: publication PMC3866226 (Molecular pharmaceutics, 2013)
Values joined by “and” are separate entries in the source; they are usually repeats but may differ in a detail not shown here. Equal values may be shown once. “Also recorded” adds a separate entry of the source. Bridge positions count the residues as written; N and C are the ends. Square brackets hold non-standard residues; d marks the D form. Peptide text beside a SMILES is read from it.

Tests used:
B16/F1 melanoma cells [1] = test: Cellular internalization; assay type: cell-based, murine; conditions: after 20 min of incubation at 25 °C, acid wash pH 4.5, n=3
Method in brief: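 Cells at 2.5×10^5/well were grown overnight at 37 °C and washed with binding medium (MEM, 25 mM HEPES pH 7.4, 0.2% BSA, 0.3 mM 1,10-phenanthroline). They were incubated at 25 °C with ~200,000 cpm HPLC-purified radiopeptide for 20–120 min (n=3). Membrane-bound activity was stripped with 40 mM sodium acetate pH 4.5/0.9% NaCl/0.2% BSA. Cells were lysed in 1 N NaOH for 5 min; both fractions were gamma-counted.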

B16/F1 melanoma cells [2] = test: Cellular efflux; assay type: cell-based, murine; conditions: loaded 2 h at 25 °C, then 2 h of incubation in the culture medium
Method in brief: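 B16/F1 cells were seeded at 2.5×10^5/well and grown overnight at 37 °C. They were loaded with radiopeptide for 2 h at 25 °C and rinsed twice with ice-cold PBS. Release into culture medium was then monitored. At 20, 40, 60, 90 and 120 min, surface-bound and intracellular radioactivity were collected separately and gamma-counted.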

[3] = Biodistribution in B16/F1 melanoma-bearing C57 mice; assay type: in vivo, mouse; conditions: female, C57, mouse, iv, 0.037 MBq, total radioactivity
Method in brief: (§1)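 Female C57 mice bore subcutaneous right-flank tumours from 1×10^6 B16/F1 cells (~0.2 g at 10 days). Radiopeptide, 0.037 MBq in pH 7.4 saline, went in via tail vein. Groups of 4 were killed at 0.5, 2, 4 and 24 h; tumours and organs were weighed and gamma-counted. Blood was taken as 6.5% body weight. Blockade: co-injected 10 µg (6.1 nmol) unlabeled NDP-MSH, 2 h. Results as %ID/g or %ID, mean ± SD, n=4.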

[4] = test system: B16/F1 melanoma-bearing C57 mice; test: as above; assay type: in vivo, mouse
Method in brief: as §1

[5] = test system: B16/F1 melanoma-bearing C57 mice; test: Effect of L-lysine co-injection on renal and tumor uptake; assay type: in vivo, mouse; conditions: 2 h post-injection, 15 mg L-lysine
Method in brief: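 Groups of 4 tumour-bearing C57 mice received 0.037 MBq radiopeptide mixed with 15 mg L-lysine via injection. Mice were killed at 2 h, and tumours and organs were weighed and gamma-counted. Uptake with versus without L-lysine was compared by unpaired Student's t-test, significance p<0.05.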

[6] = test system: B16/F1 melanoma-bearing C57 mice; test: Urinary metabolites by radio-HPLC; assay type: in vivo, mouse; conditions: urine at 2 h post-injection of ~3.7 MBq via tail vein
[7] = test system: B16/F1 melanoma-bearing C57 mice; test: Melanoma imaging by small animal SPECT/CT; assay type: in vivo, mouse; conditions: 2 h post-injection of 7.4 MBq via tail vein

CC(C)[C@H](NC(=O)[C@@H]1CCCN1C(=O)[C@H](CCCNC(=N)N)NC(=O)[C@H](CS)NC(=O)[C@H](Cc1c[nH]c2ccccc12)NC(=O)[C@H](CCCNC(=N)N)NC(=O)[C@@H](Cc1ccccc1)NC(=O)[C@H](Cc1c[nH]cn1)NC(=O)[C@H](CCC(=O)O)NC(=O)[C@H](CS)NC(=O)[C@H](CS)NC(=O)[C@H](CCCCN)NC(=O)[C@@H]1CC(=O)N[C@@H](CCCNC(=N)N)C(=O)N[C@@H](C(C)C)C(=O)N[C@@H](CC(=O)O)C(=O)N[C@H](Cc2ccc(O)cc2)C(=O)N1)C(N)=O [^99mTc-RVD-Lys-(Arg^11)CCMSH, metal not drawn] (RVD[dY]DKCCEH[dF]RWCRPV-NH2; lactam N-5)
Activity internalized in the cells (B16/F1 melanoma cells [1]): ~72% | Activity remained inside the cells (cellular efflux) (B16/F1 melanoma cells [2]): 70% | tissue uptake at 0.5 h ([3]; blood): 1.5 ± 0.52 %ID/g | tissue uptake at 2 h ([3]; blood): 0.49 ± 0.05 %ID/g | tissue uptake at 4 h ([3]; blood): 0.54 ± 0.45 %ID/g | tissue uptake at 24 h ([3]; blood): 0.07 ± 0.02 %ID/g | tissue uptake at 0.5 h ([3]; bone): 1.6 ± 0.73 %ID/g | tissue uptake at 2 h ([3]; bone): 0.57 ± 0.08 %ID/g | tissue uptake at 4 h ([3]; bone): 0.54 ± 0.28 %ID/g | tissue uptake at 24 h ([3]; bone): 0.47 ± 0.05 %ID/g | tissue uptake at 0.5 h ([3]; brain): 0.15 ± 0.05 %ID/g | tissue uptake at 2 h ([3]; brain): 0.04 ± 0.01 %ID/g | tissue uptake at 4 h ([3]; brain): 0.02 ± 0.01 %ID/g | tissue uptake at 24 h ([3]; brain): 0.03 ± 0.01 %ID/g | tissue uptake at 0.5 h ([3]; heart): 0.74 ± 0.43 %ID/g | tissue uptake at 2 h ([3]; heart): 0.26 ± 0.15 %ID/g | tissue uptake at 4 h ([3]; heart): 0.16 ± 0.03 %ID/g | tissue uptake at 24 h ([3]; heart): 0.1 ± 0.07 %ID/g | tissue uptake dose at 0.5 h ([3]; intestines): 1.36 ± 0.27 %ID | tissue uptake dose at 2 h ([3]; intestines): 1.59 ± 1.08 %ID | tissue uptake dose at 4 h ([3]; intestines): 0.95 ± 0.3 %ID | tissue uptake dose at 24 h ([3]; intestines): 0.44 ± 0.22 %ID | tissue uptake at 0.5 h ([3]; kidneys): 90.2 ± 15.4 %ID/g | tissue uptake at 2 h ([3]; kidneys): 94 ± 18.3 %ID/g | tissue uptake at 4 h ([3]; kidneys): 73.9 ± 3.73 %ID/g | tissue uptake at 24 h ([3]; kidneys): 44.3 ± 12.1 %ID/g | tissue uptake at 0.5 h ([3]; liver): 1.86 ± 0.17 %ID/g | tissue uptake at 2 h ([3]; liver): 1.4 ± 0.34 %ID/g | tissue uptake at 4 h ([3]; liver): 1.59 ± 0.13 %ID/g | tissue uptake at 24 h ([3]; liver): 1.21 ± 0.26 %ID/g | tissue uptake at 0.5 h ([3]; lung): 2.01 ± 0.97 %ID/g | tissue uptake at 2 h ([3]; lung): 0.87 ± 0.4 %ID/g | tissue uptake at 4 h ([3]; lung): 0.49 ± 0.43 %ID/g | tissue uptake at 24 h ([3]; lung): 0.19 ± 0.1 %ID/g | tissue uptake at 0.5 h ([3]; muscle): 11.2 ± 6.02 %ID/g | tissue uptake at 2 h ([3]; muscle): 0.17 ± 0.1 %ID/g | tissue uptake at 4 h ([3]; muscle): 0.1 ± 0.07 %ID/g | tissue uptake at 24 h ([3]; muscle): 0.26 ± 0.02 %ID/g | tissue uptake at 0.5 h ([3]; pancreas): 0.62 ± 0.25 %ID/g | tissue uptake at 2 h ([3]; pancreas): 0.1 ± 0.02 %ID/g | tissue uptake at 4 h ([3]; pancreas): 0.08 ± 0.08 %ID/g | tissue uptake at 24 h ([3]; pancreas): 0.18 ± 0.07 %ID/g | tissue uptake at 0.5 h ([3]; skin): 9.59 ± 0.62 %ID/g | tissue uptake at 2 h ([3]; skin): 0.69 ± 0.18 %ID/g | tissue uptake at 4 h ([3]; skin): 0.35 ± 0.08 %ID/g | tissue uptake at 24 h ([3]; skin): 0.42 ± 0.27 %ID/g | tissue uptake at 0.5 h ([3]; spleen): 0.82 ± 0.43 %ID/g | tissue uptake at 2 h ([3]; spleen): 0.4 ± 0.1 %ID/g | tissue uptake at 4 h ([3]; spleen): 0.5 ± 0.15 %ID/g | tissue uptake at 24 h ([3]; spleen): 0.34 ± 0.06 %ID/g | tissue uptake at 0.5 h ([3]; stomach): 1.92 ± 0.53 %ID/g | tissue uptake at 2 h ([3]; stomach): 1.21 ± 0.61 %ID/g | tissue uptake at 4 h ([3]; stomach): 0.96 ± 0.27 %ID/g | tissue uptake at 24 h ([3]; stomach): 0.4 ± 0.13 %ID/g | tissue to tissue ratio at 0.5 h ([3]; tumor / blood): 11.1 | tissue to tissue ratio at 2 h ([3]; tumor / blood): 34.9 | tissue to tissue ratio at 4 h ([3]; tumor / blood): 36.4 | tissue to tissue ratio at 24 h ([3]; tumor / blood): 126 | tissue to tissue ratio at 0.5 h ([3]; tumor / kidneys): 0.19 | tissue to tissue ratio at 2 h ([3]; tumor / kidneys): 0.18 | tissue to tissue ratio at 4 h ([3]; tumor / kidneys): 0.27 | tissue to tissue ratio at 24 h ([3]; tumor / kidneys): 0.2 | tissue to tissue ratio at 0.5 h ([3]; tumor / lung): 8.31 | tissue to tissue ratio at 2 h ([3]; tumor / lung): 19.7 | tissue to tissue ratio at 4 h ([3]; tumor / lung): 40.1 | tissue to tissue ratio at 24 h ([3]; tumor / lung): 46.4 | tissue uptake at 0.5 h ([3]; tumor): 16.7 ± 5.31 %ID/g | tissue uptake at 2 h ([3]; tumor): 17.1 ± 3.82 %ID/g | tissue uptake at 4 h ([3]; tumor): 19.6 ± 4.68 %ID/g | tissue uptake at 24 h ([3]; tumor): 8.81 ± 2.13 %ID/g | tissue to tissue ratio at 0.5 h ([3]; tumor/liver): 8.98 | tissue to tissue ratio at 2 h ([3]; tumor/liver): 12.2 | tissue to tissue ratio at 4 h ([3]; tumor/liver): 12.3 | tissue to tissue ratio at 24 h ([3]; tumor/liver): 7.28 | tissue to tissue ratio at 0.5 h ([3]; tumor/muscle): 1.48 | tissue to tissue ratio at 2 h ([3]; tumor/muscle): 101 | tissue to tissue ratio at 4 h ([3]; tumor/muscle): 196 | tissue to tissue ratio at 24 h ([3]; tumor/muscle): 33.9 | dose excreted at 0.5 h ([3]; urine): 44.5 ± 3.12% | dose excreted at 2 h ([3]; urine): 59.2 ± 9.65% | dose excreted at 4 h ([3]; urine): 67.5 ± 10% | dose excreted at 24 h ([3]; urine): 76.8 ± 8.21% | Renal uptake as % of the renal uptake of ^99mTc-RTD-Lys-(Arg^11)CCMSH ([4]; 0.5 h post-injection): 62% | Renal uptake as % of the renal uptake of ^99mTc-RTD-Lys-(Arg^11)CCMSH ([4]; 2 h post-injection): 70% | Uptake ratio Tumor/Blood ([4]; 2 h post-injection, NDP blockade): 2.75 | Renal uptake as % of the renal uptake of ^99mTc-RTD-Lys-(Arg^11)CCMSH ([4]; 4 h post-injection): 70% | Reduction of renal uptake by L-lysine co-injection ([5]; versus without L-lysine): 41% and 40–50% | Effect of L-lysine co-injection on tumor uptake ([5]; p>0.05): didn't affect the tumor uptake; also recorded: without affecting their tumor uptake | Remained intact in the urine [6]: Approximately 70% | Transformed to a more hydrophobic compound in the urine [6]: 30% | Visualization of flank B16/F1 melanoma lesions by SPECT/CT [7]: clearly visualized
